# Test system: U2OS
# Assay: Multiplex assay against U2OS
# Type: toxicity, cell-based
# Details: human
# In short: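 At seeding, live cells were stained with Hoechst33342, BioTracker Green Microtubule Cytoskeleton Dye, MitoTracker Red and Annexin V Alexa Fluor 680. After compound addition they were imaged on a CQ1 microscope at 37°C and 5% CO2, and CellPathfinder machine-learning gating sorted them into Hoechst high-intensity objects or normal cells, with normal cells further split into healthy, pyknosed or fragmented nuclei and pyknosed cells into mitotic or apoptotic. Tubulin, mitochondrial-mass and membrane-permeability phenotypes are given as per cents of cells with healthy nuclei.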
# [1] = 12 h, 1 µM, compound concentration 1 uM, replicate 1
# [2] = 12 h, 1 µM, compound concentration 1 uM, replicate 2
# [3] = 12 h, 10 µM, compound concentration 10 uM, replicate 1
# [4] = 12 h, 10 µM, compound concentration 10 uM, replicate 2
# [5] = 24 h, 1 µM, compound concentration 1 uM, replicate 1
# [6] = 24 h, 1 µM, compound concentration 1 uM, replicate 2
# [7] = 24 h, 10 µM, compound concentration 10 uM, replicate 1
# [8] = 24 h, 10 µM, compound concentration 10 uM, replicate 2
# [9] = 48 h, 1 µM, compound concentration 1 uM, replicate 1
# [10] = 48 h, 1 µM, compound concentration 1 uM, replicate 2
# [11] = 48 h, 10 µM, compound concentration 10 uM, replicate 1
# [12] = 48 h, 10 µM, compound concentration 10 uM, replicate 2
structure (smiles),measurement,setting,value
CCNC1(C(N)=O)CCN(c2ncnc3c2nc(-c2ccccc2Cl)n3-c2ccc(Cl)cc2)CC1 [OTENABANT],Population Apoptotic (%),[1],77%
same,Population Fragmented Nuclei (%),[1],30%
same,Population Healthy Nuclei (%),[1],60%
same,Population Hoechst High Intensity Objects (%),[1],3%
same,Population Membrane Permeable-Phenotype (%),[1],13%
same,Population Mitochondria Different-Phenotype (%),[1],7%
same,Population Mitotic Cells (%),[1],22%
same,Population Normal (%),[1],96%
same,Population Pyknosed Nuclei (%),[1],9%
same,Population Tubulin-Different-Phenotype (%),[1],4%
same,Total Cell Count,[1],254
same,Population Apoptotic (%),[2],85%
same,Population Fragmented Nuclei (%),[2],17%
same,Population Healthy Nuclei (%),[2],74%
same,Population Hoechst High Intensity Objects (%),[2],2%
same,Population Membrane Permeable-Phenotype (%),[2],11%
same,Population Mitochondria Different-Phenotype (%),[2],22%
same,Population Mitotic Cells (%),[2],14%
same,Population Normal (%),[2],97%
same,Population Pyknosed Nuclei (%),[2],7%
same,Population Tubulin-Different-Phenotype (%),[2],10%
same,Total Cell Count,[2],93
same,Population Apoptotic (%),[3],58%
same,Population Fragmented Nuclei (%),[3],31%
same,Population Healthy Nuclei (%),[3],48%
same,Population Hoechst High Intensity Objects (%),[3],6%
same,Population Membrane Permeable-Phenotype (%),[3],81%
same,Population Mitochondria Different-Phenotype (%),[3],63%
same,Population Mitotic Cells (%),[3],41%
same,Population Normal (%),[3],93%
same,Population Pyknosed Nuclei (%),[3],19%
same,Population Tubulin-Different-Phenotype (%),[3],89%
same,Total Cell Count,[3],211
same,Population Apoptotic (%),[4],70%
same,Population Fragmented Nuclei (%),[4],21%
same,Population Healthy Nuclei (%),[4],60%
same,Population Hoechst High Intensity Objects (%),[4],0%
same,Population Membrane Permeable-Phenotype (%),[4],65%
same,Population Mitochondria Different-Phenotype (%),[4],73%
same,Population Mitotic Cells (%),[4],30%
same,Population Normal (%),[4],99%
same,Population Pyknosed Nuclei (%),[4],18%
same,Population Tubulin-Different-Phenotype (%),[4],76%
same,Total Cell Count,[4],112
same,Population Apoptotic (%),[5],79%
same,Population Fragmented Nuclei (%),[5],26%
same,Population Healthy Nuclei (%),[5],61%
same,Population Hoechst High Intensity Objects (%),[5],3%
same,Population Membrane Permeable-Phenotype (%),[5],11%
same,Population Mitochondria Different-Phenotype (%),[5],5%
same,Population Mitotic Cells (%),[5],20%
same,Population Normal (%),[5],96%
same,Population Pyknosed Nuclei (%),[5],11%
same,Population Tubulin-Different-Phenotype (%),[5],7%
same,Total Cell Count,[5],308
same,Population Apoptotic (%),[6],80%
same,Population Fragmented Nuclei (%),[6],24%
same,Population Healthy Nuclei (%),[6],62%
same,Population Hoechst High Intensity Objects (%),[6],4%
same,Population Membrane Permeable-Phenotype (%),[6],15%
same,Population Mitochondria Different-Phenotype (%),[6],15%
same,Population Normal (%),[6],95%
same,Population Pyknosed Nuclei (%),[6],13%
same,Population Tubulin-Different-Phenotype (%),[6],5%
same,Total Cell Count,[6],120
same,Population Apoptotic (%),[7],69%
same,Population Fragmented Nuclei (%),[7],29%
same,Population Healthy Nuclei (%),[7],49%
same,Population Hoechst High Intensity Objects (%),[7],3%
same,Population Membrane Permeable-Phenotype (%),[7],55%
same,Population Mitochondria Different-Phenotype (%),[7],75%
same,Population Mitotic Cells (%),[7],30%
same,Population Normal (%),[7],96%
same,Population Pyknosed Nuclei (%),[7],20%
same,Population Tubulin-Different-Phenotype (%),[7],78%
same,Total Cell Count,[7],218
same,Population Apoptotic (%),[8],80%
same,Population Fragmented Nuclei (%),[8],28%
same,Population Healthy Nuclei (%),[8],53%
same,Population Membrane Permeable-Phenotype (%),[8],47%
same,Population Mitochondria Different-Phenotype (%),[8],72%
same,Population Mitotic Cells (%),[8],20%
same,Population Pyknosed Nuclei (%),[8],18%
same,Population Tubulin-Different-Phenotype (%),[8],62%
same,Total Cell Count,[8],137
same,Population Apoptotic (%),[9],86%
same,Population Fragmented Nuclei (%),[9],24%
same,Population Healthy Nuclei (%),[9],64%
same,Population Hoechst High Intensity Objects (%),[9],1%
same,Population Membrane Permeable-Phenotype (%),[9],7%
same,Population Mitochondria Different-Phenotype (%),[9],4%
same,Population Mitotic Cells (%),[9],13%
same,Population Normal (%),[9],98%
same,Population Pyknosed Nuclei (%),[9],10%
same,Population Tubulin-Different-Phenotype (%),[9],3%
same,Total Cell Count,[9],416
same,Population Apoptotic (%),[10],52%
same,Population Fragmented Nuclei (%),[10],16%
same,Population Healthy Nuclei (%),[10],69%
same,Population Hoechst High Intensity Objects (%),[10],4%
same,Population Membrane Permeable-Phenotype (%),[10],13%
same,Population Mitochondria Different-Phenotype (%),[10],10%
same,Population Mitotic Cells (%),[10],47%
same,Population Normal (%),[10],95%
same,Population Pyknosed Nuclei (%),[10],14%
same,Population Tubulin-Different-Phenotype (%),[10],9%
same,Total Cell Count,[10],137
same,Population Apoptotic (%),[11],86%
same,Population Fragmented Nuclei (%),[11],32%
same,Population Healthy Nuclei (%),[11],43%
same,Population Hoechst High Intensity Objects (%),[11],7%
same,Population Membrane Permeable-Phenotype (%),[11],49%
same,Population Mitochondria Different-Phenotype (%),[11],55%
same,Population Mitotic Cells (%),[11],13%
same,Population Normal (%),[11],92%
same,Population Pyknosed Nuclei (%),[11],23%
same,Population Tubulin-Different-Phenotype (%),[11],51%
same,Total Cell Count,[11],269
same,Population Apoptotic (%),[12],80%
same,Population Fragmented Nuclei (%),[12],29%
same,Population Healthy Nuclei (%),[12],45%
same,Population Hoechst High Intensity Objects (%),[12],10%
same,Population Membrane Permeable-Phenotype (%),[12],43%
same,Population Mitochondria Different-Phenotype (%),[12],66%
same,Population Mitotic Cells (%),[12],20%
same,Population Normal (%),[12],89%
same,Population Pyknosed Nuclei (%),[12],24%
same,Population Tubulin-Different-Phenotype (%),[12],49%
same,Total Cell Count,[12],138

# — ChEMBL document CHEMBL5058577, “EUbOPEN Chemogenomics Library 2 (Multiplex)” (2022)
